Measurements from different studies.
Lines come from different studies, so protocols differ.
EGFR del747-750/T751S: Epidermal growth factor receptor (EGFR, Homo sapiens, UniProt P00533, del747-750/T751S)
EGFR T790M: Epidermal growth factor receptor (EGFR, Homo sapiens, UniProt P00533, T790M)
EGFR G719S: Epidermal growth factor receptor (EGFR, Homo sapiens, UniProt P00533, G719S)
EGFR L858R/T790M: Epidermal growth factor receptor (EGFR, Homo sapiens, UniProt P00533, L858R/T790M)
EGFR L861Q: Epidermal growth factor receptor (EGFR, Homo sapiens, UniProt P00533, L861Q)
EGFR: Epidermal growth factor receptor (EGFR, Homo sapiens, UniProt P00533)
EGFR del747-752/P753S: Epidermal growth factor receptor (EGFR, Homo sapiens, UniProt P00533, del747-752/P753S)
EGFR del752-759: Epidermal growth factor receptor (EGFR, Homo sapiens, UniProt P00533, del752-759)
EGFR G719C: Epidermal growth factor receptor (EGFR, Homo sapiens, UniProt P00533, G719C)

Compound	target	observed	method	tested at	remaining binding
O=C(O)[C@H]1[C@H](Cn2nnc3ccccc3c2=O)CC[C@@H]1C(=O)c1ccc(OCCC2CCOCC2)cc1	EGFR del747-750/T751S	cell-free assay	competition with immobilised ligand	1 µM	65%
O=C(c1ccc(Nc2ncc(Cl)c(-c3cc4ccccc4s3)n2)cc1)N1CCC(N2CCCC2)CC1	EGFR T790M	binding	competition with immobilised ligand	1 µM	58%
Nc1ncc2c(n1)-c1c([nH]c3ccc(C#CC4CC4)cc13)CCCC2	EGFR T790M	binding	competition with immobilised ligand	1 µM	86%
C[C@@H]1CN(c2cc(-c3n[nH]c4ccc(OC5(C)CC5)cc34)ncn2)C[C@H](C)O1	EGFR G719S	cell-free assay	competition with immobilised ligand	0.1 µM	59%
CCN1CCN(Cc2ccc(C(=O)Nc3ccc(C)c(Oc4ccc5c(c4)CC(=O)N5)c3)cc2C(F)(F)F)CC1	EGFR T790M	binding	competition with immobilised ligand	1 µM	83%
NS(=O)(=O)c1cc(NC(=O)Cc2ccccc2)ccc1Oc1cccc(Cl)c1	EGFR L858R/T790M	cell-free assay	competition with immobilised ligand	1 µM	75%
O=C(c1ccc(Nc2ncc(Cl)c(-c3ccc(Cl)s3)n2)cc1)N1CCC(N2CCCC2)CC1	EGFR L861Q	binding	competition with immobilised ligand	1 µM	100%
F[C@@H]1CCN(c2nccc(-c3cnn4ncccc34)n2)C1	EGFR	binding	–	1 µM	91%
CN1CCN(c2ccc(Nc3nccc(-c4cccc([N+](=O)[O-])c4)n3)cc2C(F)(F)F)CC1	EGFR G719S	binding	–	10 µM	98%
O=C(NCC1CCOCC1)c1n[nH]cc1NC(=O)c1c(F)cccc1F	EGFR del747-752/P753S	binding	competition with immobilised ligand	1 µM	100%
COc1ccnn2ncc(-c3ccnc(N(C)C)n3)c12	EGFR	binding	–	1 µM	79%
COc1cnc(Nc2cccc(S(N)(=O)=O)c2)nc1N1CCN(c2ccccc2)CC1	EGFR L861Q	binding	competition with immobilised ligand	1 µM	100%
Cc1nc(N2CC[C@@H](O)C2)ncc1-c1cc(C(F)(F)F)cc2[nH]ncc12	EGFR del752-759	cell-free assay	competition with immobilised ligand	1 µM	99%
CNC(=O)[C@@H]1CC[C@@H](n2c(-c3ccc4cnccc4c3)nc3ccc(C(=O)NCc4cccc(C(N)=O)c4)cc32)C1	EGFR L861Q	binding	competition with immobilised ligand	1 µM	100%
N#Cc1ccc(Nc2ccc3[nH]c(=O)[nH]c3c2)c(Cl)c1	EGFR del752-759	cell-free assay	competition with immobilised ligand	1 µM	100%
O=C(NCCCN1CCOCC1)c1ccc(Nc2nccc(-c3cc4ccccc4s3)n2)cc1	EGFR G719C	binding	competition with immobilised ligand	1 µM	99%

Compound	target	observed	method	tested at	remaining binding
FC(F)(F)c1ccc2c(c1)nc(-c1cccnc1)n2C1CC1	EGFR G719S	cell-free assay	competition with immobilised ligand	1 µM	93%
COc1ncc2cc3ccccc3nc2c1C#N	EGFR L861Q	cell-free assay	competition with immobilised ligand	5 µM	100%
c1cnn2ncc(-c3ccnc(N4CCC45COC5)n3)c2c1	EGFR L858R/T790M	binding	–	1 µM	65%
O=C(c1ccc(Nc2nccc(-c3cc4ccccc4s3)n2)cc1)N1CCC(N2CCCC2)CC1	EGFR del747-752/P753S	binding	competition with immobilised ligand	1 µM	90%
CNC(=O)Nc1ccc2c(c1)[C@@]1(CC2)OC(=O)N(CC(=O)N(Cc2ccc(F)cc2)[C@@H](C)C(F)(F)F)C1=O	Epidermal growth factor receptor (EGFR, Homo sapiens, UniProt P00533, A750P/del747-749)	cell-free assay	competition with immobilised ligand	1 µM	96%
C[C@H]1CCN(c2nccc(-c3cnn4ncccc34)n2)C1	EGFR L861Q	binding	–	1 µM	81%
O=C(Nc1c[nH]nc1C(=O)NC1CCNCC1)c1cc(F)cc(F)c1	EGFR G719S	binding	competition with immobilised ligand	1 µM	100%
CN(CCCC(F)(F)F)c1nccc(-c2cnn3ncccc23)n1	EGFR del752-759	binding	–	1 µM	85%
CN1CCN(c2ccc(Nc3nccc(-c4ccccc4)n3)cc2C(F)(F)F)CC1	EGFR T790M	binding	–	10 µM	77%
Cc1cnc(Nc2ccc(C(=O)N3CCC(N4CCCC4)CC3)cc2)nc1-c1cc2ccccc2s1	EGFR del747-752/P753S	binding	competition with immobilised ligand	1 µM	100%
c1cncc(-c2cccc(Nc3nccc(NC4CCCCC4)n3)c2)c1	EGFR G719S	binding	competition with immobilised ligand	10 µM	68%
Cc1cnn2ncc(-c3ccnc(N(C)C)n3)c2c1	EGFR	binding	–	1 µM	75%
CCC(=O)N[C@H]1CC[C@@H](C(=O)N(C)c2ccc(-c3nc4ccccc4o3)cc2)C1	Epidermal growth factor receptor (EGFR, Homo sapiens, UniProt P00533, del746-750)	cell-free assay	competition with immobilised ligand	1 µM	78%
COc1cnc(Nc2cccc(S(N)(=O)=O)c2)nc1N1CCN(c2ccccc2)C(=O)C1	EGFR L861Q	binding	competition with immobilised ligand	1 µM	100%
CN(C)c1ncc(F)c(-c2cnn3ncccc23)n1	EGFR G719C	binding	–	1 µM	86%
O=C(NCCCN1CCOCC1)c1ccc(Nc2ncc(Cl)c(-c3ccc(Cl)s3)n2)cc1	EGFR del747-750/T751S	binding	competition with immobilised ligand	1 µM	100%
